A word on the Ki: it is a dissociation constant, usually derived from enzyme kinetics or from competition with a known ligand.

A value given as a limit tells only on which side of the number the result lay.

The nature of data set [1]: Inhibition of N-terminal 6x-His/Sumo-tagged NDM-1 (29 to 270 residues) (unknown origin) expressed in Escherichia coli BL21 (DE3) assessed as reduction in nitrocefin hydrolysis by spectrophotometry. Set-up: species or system Bacteria. The method in brief:
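Metallo-enzyme assay in 50 mM HEPES pH 7.2 with 50 µM zinc sulfate, 0.01% Triton X-100 and 20 µg/mL BSA, 37 °C. NDM-1 was construct 1 with the His/SUMO tag cleaved, at 2 nM; VIM-2 had its His tag TEV-cleaved, at 0.5 nM.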

A short description of data set [2]: Inhibition of N-terminal 6x-His-tagged VIM-2 (unknown origin) expressed in Escherichia coli Rosetta 2 (DE3) assessed as reduction in nitrocefin hydrolysis by spectrophotometry. Set-up: species or system Bacteria. The method in brief:
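Metallo-enzyme assay in 50 mM HEPES pH 7.2 with 50 µM zinc sulfate, 0.01% Triton X-100 and 20 µg/mL BSA, 37 °C. NDM-1 was construct 1 with the His/SUMO tag cleaved, at 2 nM; VIM-2 had its His tag TEV-cleaved, at 0.5 nM. Nitrocefin hydrolysis read at 486 nm; IC50 from sigmoidal fit, Ki by Cheng-Prusoff; mostly duplicate.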

In data set [3] the test system is Escherichia coli. Briefly: Antimicrobial activity against Escherichia coli 5980 expressing NDM1 assessed as inhibition of microbial growth incubated for 18 to 20 hrs by CLSI based method. The data set is classed as organism-based. The method in brief: (§1)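 CLSI broth microdilution in MHBII. Compound tested alone in serial two-fold dilutions, 128–0.12 µg/mL. Inoculum was set to 0.5 McFarland and diluted to about 5×10^5 CFU per well. Plates incubated at 35 °C for 18–20 h. MIC read as the lowest concentration with no visible growth; an un-inoculated plate served as solubility control.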

In data set [4] the test system is Klebsiella pneumoniae. Briefly: Antimicrobial activity against Klebsiella pneumoniae 4683 expressing KPC2 assessed as inhibition of microbial growth incubated for 18 to 20 hrs by CLSI based method. It counts as organism-based. The method, boiled down:
as §1

Data set [5] deals with Klebsiella pneumoniae. Briefly: Antimicrobial activity against Klebsiella pneumoniae 5979 expressing NDM1 assessed as inhibition of microbial growth incubated for 18 to 20 hrs by CLSI based method. It counts as organism-based. The method in brief:
as §1

In data set [6] the test system is Enterobacter cloacae. Nature of the data set: Antimicrobial activity against Enterobacter cloacae 5981 expressing NDM1 assessed as inhibition of microbial growth incubated for 18 to 20 hrs by CLSI based method. The data set is classed as functional. The method, boiled down: as §1
The next data set relates to Pseudomonas aeruginosa. Nature of the data set: Antimicrobial activity against Pseudomonas aeruginosa 4698 expressing VIM2 assessed as inhibition of microbial growth incubated for 18 to 20 hrs by CLSI based method. The data set is classed as organism-based. The method, boiled down: as §1
Data set [7] deals with Escherichia coli. Nature of the data set: Inhibition of NDM-1 in Escherichia coli 5980 assessed as potentiation of imipenem-induced antimicrobial activity by measuring imipenem MIC incubated for 18 to 20 hrs by CLSI based method (reference value: 8 ug/ml). The method in brief: (§2)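 CLSI broth microdilution in MHBII. […] Inoculum about 5×10^5 CFU per well, incubated at 35 °C for 18–20 h. Imipenem MIC read as absence of visible growth.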

Data set [8] addresses Metallo-beta-lactamase type 2 (Klebsiella pneumoniae) (UniProt C7C422). Briefly: Inhibition of NDM-1 in Klebsiella pneumoniae 5979 assessed as potentiation of imipenem-induced antimicrobial activity by measuring imipenem MIC incubated for 18 to 20 hrs by CLSI based method (reference value: <[…] ug/ml).
The test system of data set [9] is Enterobacter cloacae. Nature of the data set: Inhibition of NDM-1 in Enterobacter cloacae 5981 assessed as potentiation of imipenem-induced antimicrobial activity by measuring imipenem MIC incubated for 18 to 20 hrs by CLSI based method (reference value: 2 ug/ml). The method in brief: as §2
Data set [10] is described as follows: Inhibition of N-terminal 6x-His-tagged Klebsiella pneumoniae KPC2 (25 to 293 residues) assessed as reduction in nitrocefin hydrolysis by spectrophotometry. The method, boiled down: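 Purified recombinant KPC-2 at 1 nM in 100 mM Tris-HCl pH 7.0 with 0.01% Triton X-100, 37 °C, reaction started by enzyme. IC50 from sigmoidal fit; Ki by Cheng-Prusoff using the nitrocefin Km. Run in duplicate, or once or in triplicate for some compounds.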

The nature of data set [11]: Permeability in MDCK-MDR1 cells assessed as drug recovery. It counts as ADME, cell-based, Canis lupus familiaris. The note with it: dog.

Metallo-beta-lactamase type 2 (Klebsiella pneumoniae), sequence (C7C422 whole entry): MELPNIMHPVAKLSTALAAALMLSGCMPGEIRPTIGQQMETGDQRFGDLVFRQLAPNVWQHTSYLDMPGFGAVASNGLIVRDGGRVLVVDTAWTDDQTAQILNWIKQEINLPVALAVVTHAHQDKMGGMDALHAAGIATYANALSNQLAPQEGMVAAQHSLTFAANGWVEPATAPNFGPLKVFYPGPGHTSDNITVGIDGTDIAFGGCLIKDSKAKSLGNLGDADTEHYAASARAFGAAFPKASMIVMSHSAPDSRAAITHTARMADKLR

For the compound `Cc1cc(Br)c2c(CP(=O)(O)O)cc(=O)oc2c1`, the Ki in [1] (read-out: Ki) was determined as 34.2 µM; in [2], 1.2 µM. The MIC in the data set on Escherichia coli [3] is more than 128 µg/mL; in the data set on Klebsiella pneumoniae [4], more than 128 µg/mL; in the data set with Klebsiella pneumoniae [5], more than 128 µg/mL; in the data set with Enterobacter cloacae [6], more than 128 µg/mL; in the data set with Pseudomonas aeruginosa, more than 128 µg/mL; with Escherichia coli [7], 2 µg/mL. Also, the values for the MIC (in data set [8]; in the data set on Enterobacter cloacae [9]) were 32 µg/mL and 2 µg/mL, respectively.

With `Cn1c(=O)cc(CP(=O)(O)O)c2ccccc21`, the Ki in data set [1] (read-out: Ki) stood at 81 µM; in data set [2], 7.5 µM.

For the compound `Cc1cc(F)c2c(CP(=O)(O)O)cc(=O)oc2c1`, the Ki in data set [10] was determined as 8.5 µM; in data set [1] (read-out: Ki), 230 µM; in data set [2], 3.3 µM.

As to `C[C@H]1O[C@@H](O[C@H]2[C@@H](O)C[C@H](O[C@H]3[C@@H](O)C[C@H](O[C@H]4CC[C@@]5(C)[C@H](CC[C@@H]6[C@@H]5C[C@@H](O)[C@]5(C)[C@@H](C7=CC(=O)OC7)CC[C@]65O)C4)O[C@@H]3C)O[C@@H]2C)C[C@H](O)[C@@H]1O` [DIGOXIN], in data set [11], the Drug recovery amounted to 105%.

Take `CC(C)NCC(O)COc1cccc2ccccc12` (stereo unspecified) [PROPRANOLOL]: in [11], the Drug recovery amounted to 97%.

Regarding `COc1cc(C)cc2oc(=O)cc(CP(=O)(O)O)c12`, the Ki in [10] amounted to 11.9 µM.

`O=P(O)(O)Cc1cccc2cccnc12`: in data set [2], the Ki came out at 22.3 µM.

For `O=c1cc(CP(=O)(O)O)c2c(F)cc(F)cc2o1`, the results for the inhibitory constant (Ki) result in [1] and in [2] were “Not Active” and 3.3 µM, respectively.

For the origin of these results see ChEMBL document CHEMBL4321808, “Heteroaryl Phosphonates as Noncovalent Inhibitors of Both Serine- and Metallocarbapenemases” (J Med Chem, 2019).
